Converted amounts (≈) assume the structure as drawn. The source made the active and inactive calls. The calls are words filed in the database; no cut-off is given here.
Experiments:
Glycogen phosphorylase [1] = assay: Inhibition of glycogen phosphorylase at 100 uM
[2] = biological target: T1, Glucose-6-phosphatase catalytic subunit 1 (Homo sapiens) (UniProt P35575); assay: Inhibition of glucose-6-phosphatase at 100 uM
T1 sequence (whole entry): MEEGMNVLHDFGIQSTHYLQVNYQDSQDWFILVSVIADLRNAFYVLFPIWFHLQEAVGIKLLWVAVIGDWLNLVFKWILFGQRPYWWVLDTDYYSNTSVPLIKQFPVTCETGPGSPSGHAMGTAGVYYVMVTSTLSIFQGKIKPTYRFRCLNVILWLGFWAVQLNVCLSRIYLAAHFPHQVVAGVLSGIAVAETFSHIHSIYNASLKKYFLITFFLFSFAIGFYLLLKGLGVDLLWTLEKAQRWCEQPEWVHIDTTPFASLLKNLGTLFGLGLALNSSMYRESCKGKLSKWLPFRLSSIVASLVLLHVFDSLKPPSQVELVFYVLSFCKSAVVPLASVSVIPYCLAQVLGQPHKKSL
In short: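 Compound was preincubated 10 min with glucose-6-phosphatase in 1.0 mL of 0.3 M citrate (pH 6.0), 28 mM EDTA, 14 mM NaF and 200 mM glucose-6-phosphate. The mixture was incubated 30 min at 37 °C and stopped with 10% TCA. Released Pi in the supernatant was measured by Taussky–Shorr; activity is µmol Pi/min/mg protein.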

[3] = biological target: T2, Tyrosine-protein phosphatase non-receptor type 1 (Homo sapiens) (UniProt P18031); assay: Inhibition of PTP1B at 100 uM
T2 sequence (whole entry): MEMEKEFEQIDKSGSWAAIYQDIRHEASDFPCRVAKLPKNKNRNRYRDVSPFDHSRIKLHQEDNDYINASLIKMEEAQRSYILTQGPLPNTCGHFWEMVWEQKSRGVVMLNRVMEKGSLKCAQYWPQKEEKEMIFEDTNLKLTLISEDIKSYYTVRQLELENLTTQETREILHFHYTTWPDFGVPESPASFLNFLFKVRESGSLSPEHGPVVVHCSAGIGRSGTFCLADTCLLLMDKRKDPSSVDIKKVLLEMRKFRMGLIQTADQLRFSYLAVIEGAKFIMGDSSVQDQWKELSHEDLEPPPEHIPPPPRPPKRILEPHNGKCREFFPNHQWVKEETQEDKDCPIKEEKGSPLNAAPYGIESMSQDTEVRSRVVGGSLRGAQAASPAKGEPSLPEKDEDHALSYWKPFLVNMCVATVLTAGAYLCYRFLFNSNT
In short: (§1)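 The PTP-1B assay used 10 mM pNPP in 50 mM HEPES (pH 7.0) with 1 mM DTT and 2 mM EDTA, 1.0 mL, 37 °C for 30 min. It was stopped with 0.1 N NaOH and read at 410 nm. p-Nitrophenolate was calculated with ε 1.78 × 10⁴ M⁻¹ cm⁻¹. Sodium vanadate was the reference.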

[4] = biological target: Maltase-glucoamylase (Homo sapiens) (UniProt O43451); assay: Inhibition of alpha-glucosidase at 100 uM
In short: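 Purified α-glucosidase (0.1 mg/mL) was assayed in 67 mM sodium phosphate (pH 6.8) with 1.0 mg/mL glutathione, 1 mL. The reaction was started with 3.0 mg/mL pNPG and followed at 405 nm every 30 s for 3 min.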

Glycogen phosphorylase [5] = assay: Inhibition of glycogen phosphorylase
Rattus norvegicus [6] = assay: Antihyperglycemic activity in Sprague-Dawley rat assessed as inhibition of streptozotocin-induced increase in blood glucose level at 100 mg/kg, po after 24 hrs; format: functional; parameters: scale not given: the % may be the effect or the level left
In short: (§2)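 Overnight-fasted male Sprague–Dawley rats were made diabetic with streptozotocin 60 mg/kg ip in 100 mM citrate (pH 4.5). Rats with glucose >10 mM at 48 h and a baseline of 140–270 mg/dL were used, 5 per group. Test suspension or 1% gum acacia vehicle was given orally, then sucrose 2.5 g/kg orally 30 min later. Glucose was read at 30–1440 min; % activity is from AUC versus vehicle (Dunnett test).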

Rattus norvegicus [7] = assay: Antihyperglycemic activity in Sprague-Dawley rat assessed as inhibition of streptozotocin-induced increase in blood glucose level at 100 mg/kg, po after 5 hrs; format: functional; parameters: scale not given: the % may be the effect or the level left
In short: as §2

[8] = biological target: T3, Tyrosine-protein phosphatase non-receptor type 1 (Homo sapiens, UniProt P18031); assay: Inhibition of PTP1B
T3 sequence (P18031 whole entry): T2 sequence (whole entry)
In short: as §1

Rattus norvegicus [9] = assay: Toxicity in Sprague-Dawley rat up to 250 mg/kg, po; format: organism-based; parameters: dose 250 mg/kg, route oral; details: in vivo
[10] = Solubility in triple distilled water; format: physicochemical

Chain of Maltase-glucoamylase (Homo sapiens) (O43451 whole entry, looked up): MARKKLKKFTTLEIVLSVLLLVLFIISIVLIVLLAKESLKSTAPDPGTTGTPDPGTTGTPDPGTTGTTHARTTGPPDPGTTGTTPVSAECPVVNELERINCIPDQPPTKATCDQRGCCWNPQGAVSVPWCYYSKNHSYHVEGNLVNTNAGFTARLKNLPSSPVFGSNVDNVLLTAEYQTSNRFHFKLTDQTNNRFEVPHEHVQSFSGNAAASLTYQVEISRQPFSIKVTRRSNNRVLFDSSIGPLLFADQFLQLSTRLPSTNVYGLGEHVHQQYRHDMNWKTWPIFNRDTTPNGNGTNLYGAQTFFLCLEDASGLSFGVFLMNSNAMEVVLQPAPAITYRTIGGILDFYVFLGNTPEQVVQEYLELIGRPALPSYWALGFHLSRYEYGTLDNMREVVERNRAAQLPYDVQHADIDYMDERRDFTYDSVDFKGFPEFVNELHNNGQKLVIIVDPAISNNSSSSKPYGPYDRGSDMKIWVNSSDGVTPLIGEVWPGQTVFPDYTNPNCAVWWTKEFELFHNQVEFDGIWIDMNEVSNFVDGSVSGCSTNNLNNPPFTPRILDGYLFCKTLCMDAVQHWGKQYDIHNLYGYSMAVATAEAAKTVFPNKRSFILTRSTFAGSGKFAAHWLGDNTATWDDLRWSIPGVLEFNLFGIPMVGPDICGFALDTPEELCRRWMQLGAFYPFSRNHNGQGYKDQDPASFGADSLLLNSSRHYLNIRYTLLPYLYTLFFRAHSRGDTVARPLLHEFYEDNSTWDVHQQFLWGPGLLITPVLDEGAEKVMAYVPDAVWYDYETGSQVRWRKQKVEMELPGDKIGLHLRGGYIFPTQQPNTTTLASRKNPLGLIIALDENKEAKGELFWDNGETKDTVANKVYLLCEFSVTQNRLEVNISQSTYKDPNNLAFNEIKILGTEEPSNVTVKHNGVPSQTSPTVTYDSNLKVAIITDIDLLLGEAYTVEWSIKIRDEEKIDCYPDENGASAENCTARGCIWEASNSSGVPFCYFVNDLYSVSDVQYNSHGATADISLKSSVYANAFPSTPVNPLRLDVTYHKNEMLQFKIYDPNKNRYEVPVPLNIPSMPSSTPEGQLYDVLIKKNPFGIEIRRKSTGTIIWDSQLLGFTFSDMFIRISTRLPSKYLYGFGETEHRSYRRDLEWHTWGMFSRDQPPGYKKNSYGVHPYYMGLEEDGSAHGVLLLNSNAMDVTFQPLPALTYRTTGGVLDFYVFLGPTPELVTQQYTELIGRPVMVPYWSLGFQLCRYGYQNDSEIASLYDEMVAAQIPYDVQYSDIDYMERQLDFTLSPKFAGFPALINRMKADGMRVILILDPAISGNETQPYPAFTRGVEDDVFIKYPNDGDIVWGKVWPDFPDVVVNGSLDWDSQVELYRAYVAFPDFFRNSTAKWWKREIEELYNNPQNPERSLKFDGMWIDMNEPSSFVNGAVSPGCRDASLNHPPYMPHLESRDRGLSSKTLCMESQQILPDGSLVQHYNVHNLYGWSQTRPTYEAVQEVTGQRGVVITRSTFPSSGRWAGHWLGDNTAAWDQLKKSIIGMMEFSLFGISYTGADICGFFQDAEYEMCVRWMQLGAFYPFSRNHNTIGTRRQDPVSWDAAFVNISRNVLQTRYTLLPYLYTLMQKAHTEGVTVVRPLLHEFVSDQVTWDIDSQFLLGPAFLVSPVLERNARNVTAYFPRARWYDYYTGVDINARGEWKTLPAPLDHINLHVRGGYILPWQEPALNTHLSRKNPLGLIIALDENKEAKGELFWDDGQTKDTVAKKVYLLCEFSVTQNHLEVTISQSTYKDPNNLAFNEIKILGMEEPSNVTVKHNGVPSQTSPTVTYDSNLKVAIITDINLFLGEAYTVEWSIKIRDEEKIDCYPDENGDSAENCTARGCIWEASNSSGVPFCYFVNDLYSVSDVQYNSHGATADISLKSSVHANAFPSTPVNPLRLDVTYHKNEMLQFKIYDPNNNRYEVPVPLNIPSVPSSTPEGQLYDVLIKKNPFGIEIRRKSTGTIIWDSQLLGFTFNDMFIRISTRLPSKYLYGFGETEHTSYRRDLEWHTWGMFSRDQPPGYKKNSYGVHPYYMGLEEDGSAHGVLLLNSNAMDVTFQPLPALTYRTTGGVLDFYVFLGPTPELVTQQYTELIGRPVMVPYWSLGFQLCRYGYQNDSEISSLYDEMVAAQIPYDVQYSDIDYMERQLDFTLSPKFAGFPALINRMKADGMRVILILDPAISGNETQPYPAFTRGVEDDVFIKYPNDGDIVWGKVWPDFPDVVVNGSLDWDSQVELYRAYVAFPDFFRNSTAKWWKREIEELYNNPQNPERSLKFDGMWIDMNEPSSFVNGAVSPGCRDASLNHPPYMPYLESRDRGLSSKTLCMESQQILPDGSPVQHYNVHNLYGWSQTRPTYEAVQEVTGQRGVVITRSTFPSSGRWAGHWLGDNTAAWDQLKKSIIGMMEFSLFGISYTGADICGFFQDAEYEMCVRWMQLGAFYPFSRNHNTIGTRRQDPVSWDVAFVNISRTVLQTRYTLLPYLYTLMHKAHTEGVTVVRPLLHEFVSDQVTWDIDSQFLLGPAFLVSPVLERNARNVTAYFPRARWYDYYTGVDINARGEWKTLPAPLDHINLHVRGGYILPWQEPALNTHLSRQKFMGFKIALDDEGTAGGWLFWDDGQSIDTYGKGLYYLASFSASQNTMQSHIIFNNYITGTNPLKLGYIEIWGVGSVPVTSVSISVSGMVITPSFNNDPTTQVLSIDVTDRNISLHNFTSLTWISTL

| SMILES | inhibition (Glycogen phosphorylase [1]) | inhibition [2] [%] | inhibition [3] | inhibition [4] | IC50 (Glycogen phosphorylase [5]) [µM] | Activity (Rattus norvegicus [6]) [%] | Activity (Rattus norvegicus [7]) [%] | IC50 [8] [µM] | Activity (Rattus norvegicus [9]) | solubility [10] [µg/mL] |
| --- | --- | --- | --- | --- | --- | --- | --- | --- | --- | --- |
| COc1ccc(-c2c(C#N)c(N)c(C#N)c(SC)c2-c2ccc(OC)c(OC)c2)cc1 | 13.8% | 0.3 | 30.7% | 25.9% | – | – | – | – | – | – |
| COc1ccc(-c2c(C)c(C#N)c(N)c(C#N)c2SC)cc1OC | 10% | 6.1 | 0% | 6.7% | – | – | – | – | – | – |
| COc1ccc(-c2c(C#N)c(N)c(C#N)c(SC)c2-c2ccc(F)cc2)c(OC)c1 | 74.3% | 1.9 | 28.2% | 11.5% | 79 | – | – | – | – | – |
| CN(C)C(=N)NC(=N)N [METFORMIN] | – | – | – | – | – | 21.9 | 20.9 | – | – | – |
| COc1ccc(-c2c(C)c(SC)c(C#N)c(N)c2C#N)cc1 | 37.5% | 12.3 | 0% | 17.3% | – | – | – | – | – | – |
| CSc1c(C#N)c(N)c(C#N)c(C)c1-c1ccc(F)cc1 | 5% | 41.8 | 3.6% | 17.3% | – | – | – | – | – | – |
| COc1ccc(-c2c(C)c(C#N)c(N)c(C#N)c2SC)c(OC)c1 | 50% | 0.08 | 25.6% | 10.5% | – | – | – | – | – | – |
| CSc1c(C#N)c(N)c(C#N)c(C)c1-c1ccc(C(F)(F)F)cc1 | 55% | 14.4 | 58.5% | 22.1% | – | – | – | – | – | – |
| Cc1c(-c2ccccc2)c(C#N)c(N)c(C#N)c1N1CCC(C)CC1 | 2.3% | 10.9 | inactive | – | – | – | – | – | – | – |
| CSc1c(C)c(-c2ccccc2)c(C#N)c(N)c1C#N | 45% | 0.96 | inactive | 6.7% | – | – | – | – | – | – |
| COc1ccc(-c2c(C#N)c(N)c(C#N)c(SC)c2-c2ccc(OC)cc2)cc1 | 6.9% | 5.5 | 76.9% | 14.4% | – | 17.6 | 17.5 | 72 | Non-toxic | – |
| Cc1c(-c2ccccc2)c(C#N)c(N)c(C#N)c1N1CCCCC1 | 4.7% | 38.2 | 31.1% | – | – | – | – | – | – | – |
| COc1ccc(-c2c(C)c(N3CCCCC3)c(C#N)c(N)c2C#N)cc1 | 15.7% | 33.3 | inactive | – | – | – | – | – | – | – |
| COc1ccc(-c2c(C#N)c(N)c(C#N)c(SC)c2-c2ccccc2)cc1 | 37.9% | 6.8 | 61.5% | 5.7% | – | 36.9 | 26.5 | 86 | Non-toxic | – |
| CSc1c(C#N)c(N)c(C#N)c(-c2ccccc2)c1-c1ccccc1 | inactive | 7.4 | 81.6% | 10.5% | – | 28.1 | 24.1 | 58 | Non-toxic | 0.13 (≈ 0.381 µM) |
| CSc1c(C#N)c(N)c(C#N)c(Cc2ccccc2)c1-c1ccccc1 | 11.6% | 24.5 | – | – | – | – | – | – | – | – |
| CSc1c(C#N)c(N)c(C#N)c(C)c1-c1ccccc1F | 20% | 8.2 | 40.2% | inactive | – | – | – | – | – | – |
| COc1ccc(-c2c(C#N)c(N)c(C#N)c(SC)c2-c2ccc(F)cc2)cc1 | inactive | 5.5 | 48.8% | 13.4% | – | 25.2 | 22.1 | – | – | – |
| CSc1c(C)c(-c2ccc(Cl)cc2)c(C#N)c(N)c1C#N | 12.5% | 19.3 | 7.3% | 6.7% | – | – | – | – | – | – |
